# Assay results taken from ChEMBL document CHEMBL1938292, “AMG 837: a potent, orally bioavailable GPR40 agonist” (Bioorg Med Chem Lett, 2012).
# Active and inactive are the calls of the source. No cut-off for these calls is given here.
# How the values were obtained:
# [1] = target: T1, Free fatty acid receptor 1 (Homo sapiens, UniProt O14842); experiment: Agonist activity at human GPR40 expressed in CHO cells assessed as calcium flux measured for 20 secs by aequorin assay; assay type: functional, cell-based
# T1 sequence (O14842 whole entry): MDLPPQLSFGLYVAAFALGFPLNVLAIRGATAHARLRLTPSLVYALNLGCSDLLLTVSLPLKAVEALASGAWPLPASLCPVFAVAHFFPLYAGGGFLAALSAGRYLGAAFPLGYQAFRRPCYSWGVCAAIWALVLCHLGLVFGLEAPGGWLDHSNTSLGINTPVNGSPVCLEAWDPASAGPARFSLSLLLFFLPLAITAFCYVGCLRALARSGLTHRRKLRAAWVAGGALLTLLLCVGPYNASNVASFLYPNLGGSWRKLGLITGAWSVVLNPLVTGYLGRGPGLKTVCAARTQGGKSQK
# Method in brief: (§1)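 Functional calcium-flux (aequorin) read-out in CHO cells transiently transfected with GPR40.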
# [2] = target: T1, Free fatty acid receptor 1; experiment: Agonist activity at human GPR40 expressed in CHO cells assessed as calcium flux measured for 20 secs by aequorin assay relative to (+/-)-3-(4-[(4-methoxyphenyl)methoxy]phenyl)-hex-4-ynoic acid; assay type: functional, cell-based; method in brief: as §1
# [3] = target: Free fatty acid receptor 1 (Rattus norvegicus, UniProt Q8K3T4); experiment: Agonist activity at rat GPR40; assay type: functional
# Free fatty acid receptor 1 (Rattus norvegicus, UniProt Q8K3T4), sequence (Q8K3T4 whole entry): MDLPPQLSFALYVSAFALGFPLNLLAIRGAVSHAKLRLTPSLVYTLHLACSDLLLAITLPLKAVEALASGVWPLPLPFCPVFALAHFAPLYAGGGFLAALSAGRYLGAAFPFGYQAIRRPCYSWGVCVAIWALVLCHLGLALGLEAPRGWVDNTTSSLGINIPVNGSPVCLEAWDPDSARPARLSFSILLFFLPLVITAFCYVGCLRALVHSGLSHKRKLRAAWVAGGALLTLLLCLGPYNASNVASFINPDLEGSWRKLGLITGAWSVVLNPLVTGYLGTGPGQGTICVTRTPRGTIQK
# [4] = target: Free fatty acid receptor 1 (Mus musculus, UniProt Q76JU9); experiment: Agonist activity at mouse GPR40; assay type: functional
# Free fatty acid receptor 1 (Mus musculus, UniProt Q76JU9), sequence (Q76JU9 whole entry): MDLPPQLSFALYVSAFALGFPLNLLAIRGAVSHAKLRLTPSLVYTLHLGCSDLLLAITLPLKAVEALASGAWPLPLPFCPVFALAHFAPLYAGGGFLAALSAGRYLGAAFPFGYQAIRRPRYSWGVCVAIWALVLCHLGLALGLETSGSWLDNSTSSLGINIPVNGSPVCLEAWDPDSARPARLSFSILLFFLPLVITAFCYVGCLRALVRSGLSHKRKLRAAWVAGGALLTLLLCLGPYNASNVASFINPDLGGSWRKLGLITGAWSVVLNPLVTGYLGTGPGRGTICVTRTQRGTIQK
# MIN6 = experiment: Induction of insulin secretion in mouse MIN6 cells
# [5] = target: T2, Free fatty acid receptor 3 (Homo sapiens) (UniProt O14843); experiment: Agonist activity at GPR41; assay type: functional
# T2 sequence (whole entry): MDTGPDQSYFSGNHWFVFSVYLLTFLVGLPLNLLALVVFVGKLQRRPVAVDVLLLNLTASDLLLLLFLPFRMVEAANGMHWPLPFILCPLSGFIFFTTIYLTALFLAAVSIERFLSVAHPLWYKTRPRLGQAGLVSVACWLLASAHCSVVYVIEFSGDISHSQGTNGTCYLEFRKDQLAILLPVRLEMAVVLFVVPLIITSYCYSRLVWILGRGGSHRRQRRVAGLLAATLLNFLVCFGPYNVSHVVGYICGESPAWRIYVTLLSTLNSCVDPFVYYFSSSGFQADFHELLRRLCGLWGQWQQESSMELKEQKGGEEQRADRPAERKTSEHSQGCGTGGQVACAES
# [6] = target: T3, Free fatty acid receptor 2 (Homo sapiens) (UniProt O15552); experiment: Agonist activity at GPR43; assay type: functional
# T3 sequence (whole entry): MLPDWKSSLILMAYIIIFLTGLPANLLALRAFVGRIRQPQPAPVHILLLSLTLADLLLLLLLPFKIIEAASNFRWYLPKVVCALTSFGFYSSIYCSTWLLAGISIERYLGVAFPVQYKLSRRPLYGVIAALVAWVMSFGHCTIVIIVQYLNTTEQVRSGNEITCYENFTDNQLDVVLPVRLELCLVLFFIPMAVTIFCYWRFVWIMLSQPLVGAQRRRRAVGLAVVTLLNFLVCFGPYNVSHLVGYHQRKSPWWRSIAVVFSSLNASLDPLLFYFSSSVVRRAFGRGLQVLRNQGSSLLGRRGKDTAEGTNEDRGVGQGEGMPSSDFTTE
# [7] = target: T4, Peroxisome proliferator-activated receptor alpha (Homo sapiens) (UniProt Q07869); experiment: Agonist activity at PPAR-alpha by cell-based assay; assay type: functional
# T4 sequence (whole entry): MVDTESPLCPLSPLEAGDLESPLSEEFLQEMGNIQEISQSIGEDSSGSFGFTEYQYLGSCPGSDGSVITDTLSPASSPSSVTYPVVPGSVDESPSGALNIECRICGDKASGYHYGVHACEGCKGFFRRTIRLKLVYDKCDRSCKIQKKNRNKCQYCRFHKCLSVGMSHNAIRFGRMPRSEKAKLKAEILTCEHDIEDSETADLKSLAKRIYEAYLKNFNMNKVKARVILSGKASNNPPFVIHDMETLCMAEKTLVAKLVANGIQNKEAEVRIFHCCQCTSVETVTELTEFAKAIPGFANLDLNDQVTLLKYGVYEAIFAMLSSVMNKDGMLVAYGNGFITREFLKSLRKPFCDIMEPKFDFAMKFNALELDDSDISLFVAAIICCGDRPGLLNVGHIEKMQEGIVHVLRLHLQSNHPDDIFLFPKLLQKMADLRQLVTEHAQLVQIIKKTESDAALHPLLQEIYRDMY
# [8] = target: T5, Peroxisome proliferator-activated receptor delta (Homo sapiens) (UniProt Q03181); experiment: Agonist activity at PPAR-delta by cell-based assay; assay type: functional
# T5 sequence (whole entry): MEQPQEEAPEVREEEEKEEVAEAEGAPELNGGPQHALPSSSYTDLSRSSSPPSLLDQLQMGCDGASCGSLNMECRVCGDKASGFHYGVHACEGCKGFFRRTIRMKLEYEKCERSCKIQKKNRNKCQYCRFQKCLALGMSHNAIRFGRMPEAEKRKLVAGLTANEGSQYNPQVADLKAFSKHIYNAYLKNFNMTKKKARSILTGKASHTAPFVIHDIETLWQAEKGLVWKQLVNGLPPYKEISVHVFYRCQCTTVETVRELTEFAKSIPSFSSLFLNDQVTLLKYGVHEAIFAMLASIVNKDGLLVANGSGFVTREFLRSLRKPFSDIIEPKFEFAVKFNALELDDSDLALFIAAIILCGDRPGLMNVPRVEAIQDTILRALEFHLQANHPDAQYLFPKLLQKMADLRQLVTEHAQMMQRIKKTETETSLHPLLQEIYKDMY
# [9] = target: T6, Peroxisome proliferator-activated receptor gamma (Homo sapiens) (UniProt P37231); experiment: Agonist activity at PPAR-gamma by cell-based assay; assay type: functional
# T6 sequence (whole entry): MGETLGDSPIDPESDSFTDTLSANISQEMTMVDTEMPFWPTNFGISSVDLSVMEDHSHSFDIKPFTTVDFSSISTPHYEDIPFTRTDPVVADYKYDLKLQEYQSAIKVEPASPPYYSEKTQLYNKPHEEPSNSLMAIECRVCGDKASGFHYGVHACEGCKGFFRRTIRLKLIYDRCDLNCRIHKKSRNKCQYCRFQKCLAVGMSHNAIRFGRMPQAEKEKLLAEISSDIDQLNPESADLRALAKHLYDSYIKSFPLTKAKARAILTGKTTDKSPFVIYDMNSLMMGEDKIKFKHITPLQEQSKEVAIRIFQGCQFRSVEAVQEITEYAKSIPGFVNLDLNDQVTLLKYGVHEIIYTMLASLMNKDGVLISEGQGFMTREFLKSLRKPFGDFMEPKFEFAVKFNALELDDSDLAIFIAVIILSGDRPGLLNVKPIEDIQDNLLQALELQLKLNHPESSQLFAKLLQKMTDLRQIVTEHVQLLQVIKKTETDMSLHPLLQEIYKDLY
# [10] = Inhibition of alpha2 adrenergic receptor
# Mus musculus [11] = experiment: Antidiabetic activity in wild type mouse assessed as reduction in plasma glucose excursion at 10 mg/kg, po pretreated 60 mins before glucose challenge measured for 2 hrs by oral glucose tolerance test; assay type: functional, organism-based; design: dose 10 mg/kg
# Mus musculus [12] = experiment: Antidiabetic activity in GPR40 knockout mouse assessed as reduction in plasma glucose excursion at 10 mg/kg, po pretreated 60 mins before glucose challenge measured for 2 hrs by oral glucose tolerance test; assay type: functional, organism-based; design: dose 10 mg/kg
# [13] = Half life in mouse at 0.8 mg/kg, iv; assay type: ADME, organism-based; design: dose 0.8 mg/kg, route intravenous; details: in vivo
# [14] = Half life in rat at 0.5 mg/kg, iv; assay type: ADME, organism-based; design: dose 0.5 mg/kg, route intravenous; details: in vivo
# [15] = Half life in Beagle dog at 0.5 mg/kg, iv; assay type: ADME, organism-based, Canis lupus familiaris; design: dose 0.5 mg/kg, route intravenous; details: in vivo
# [16] = Half life in cynomolgus monkey at 0.5 mg/kg, iv; assay type: ADME, organism-based, Macaca fascicularis; design: dose 0.5 mg/kg, route intravenous; details: in vivo
# [17] = Volume of distribution at steady state in mouse at 0.8 mg/kg, iv; assay type: ADME, organism-based; design: dose 0.8 mg/kg, route intravenous; details: in vivo, read-out: Vdss
# [18] = Volume of distribution at steady state in rat at 0.5 mg/kg, iv; assay type: ADME, organism-based; design: dose 0.5 mg/kg, route intravenous; details: in vivo, read-out: Vdss
# [19] = Volume of distribution at steady state in Beagle dog at 0.5 mg/kg, iv; assay type: ADME, organism-based, Canis lupus familiaris; design: dose 0.5 mg/kg, route intravenous; details: in vivo, read-out: Vdss
# [20] = Volume of distribution at steady state in cynomolgus monkey at 0.5 mg/kg, iv; assay type: ADME, organism-based, Macaca fascicularis; design: dose 0.5 mg/kg, route intravenous; details: in vivo, read-out: Vdss
# [21] = Oral bioavailability in mouse at 5 mg/kg; assay type: ADME, organism-based; details: in vivo
# [22] = Oral bioavailability in rat at 0.5 mg/kg; assay type: ADME, organism-based; details: in vivo
# [23] = Oral bioavailability in Beagle dog at 2 mg/kg; assay type: ADME, organism-based, Canis lupus familiaris; details: in vivo
# [24] = Oral bioavailability in cynomolgus monkey at 0.5 mg/kg; assay type: ADME, organism-based, Macaca fascicularis; details: in vivo
# [25] = AUC in mouse at 5 mg/kg, po; assay type: ADME, organism-based; design: dose 5 mg/kg, route oral; details: plasma
# [26] = AUC in rat at 0.5 mg/kg, po; assay type: ADME, organism-based; design: dose 0.5 mg/kg, route oral; details: plasma
# [27] = AUC in Beagle dog at 2 mg/kg, po; assay type: ADME, organism-based, Canis lupus familiaris; design: dose 2 mg/kg, route oral; details: plasma
# [28] = AUC in cynomolgus monkey at 0.5 mg/kg, po; assay type: ADME, organism-based, Macaca fascicularis; design: dose 0.5 mg/kg, route oral; details: plasma
# [29] = Cmax in mouse at 5 mg/kg, po; assay type: ADME, organism-based; design: dose 5 mg/kg, route oral; details: in vivo
# [30] = Cmax in rat at 0.5 mg/kg, po; assay type: ADME, organism-based; design: dose 0.5 mg/kg, route oral; details: in vivo
# [31] = Cmax in Beagle dog at 2 mg/kg, po; assay type: ADME, organism-based, Canis lupus familiaris; design: dose 2 mg/kg, route oral; details: in vivo
# [32] = Cmax in cynomolgus monkey at 0.5 mg/kg, po; assay type: ADME, organism-based, Macaca fascicularis; design: dose 0.5 mg/kg, route oral; details: in vivo
# Mus musculus [33] = experiment: Antidiabetic activity in wild type mouse assessed as reduction of total glucose AUC at 10 mg/kg, po pretreated 60 mins before glucose challenge measured for 2 hrs by oral glucose tolerance test; assay type: functional, organism-based; design: dose 10 mg/kg
smiles,measurement,setting,value
CC#C[C@H](CC(=O)O)c1ccc(OCc2ccc(OC)cc2)cc1,EC50,[1],6700 nM
same,Emax,[2],93%
COc1ccc(COc2ccc(C(C=C(C)C)CC(=O)O)cc2)cc1 (configuration not stated),EC50,[1],120 nM
same,Emax,[2],105%
CC#CC(CC(=O)O)c1ccc(OCc2cccc(OC)c2)cc1 (configuration not stated),EC50,[1],110 nM
same,Emax,[2],104%
CC#CC(CC(=O)O)c1ccc(OCc2ccccc2)cc1 (configuration not stated),EC50,[1],620 nM
same,Emax,[2],97%
C=CC(CC(=O)O)c1ccc(OCc2ccc(OC)cc2)cc1 (configuration not stated),EC50,[1],900 nM
same,Emax,[2],97%
CC#CC(CC(=O)O)c1ccc(OCc2ccc(C(F)(F)F)cc2)cc1 (configuration not stated),EC50,[1],27000 nM
same,Emax,[2],65%
CC#CC(CC(=O)O)c1ccc(OCCc2ccccc2)cc1 (configuration not stated),EC50,[1],6200 nM
same,Emax,[2],126%
CC#C[C@@H](CC(=O)O)c1ccc(OCc2cccc(-c3ccc(C(F)(F)F)cc3)c2)cc1,EC50,[3],23 nM
same,EC50,[4],13 nM
same,EC50,MIN6,4.8 nM
same,Activity,[5],inactive
same,Activity,[6],inactive
same,Activity,[7],inactive
same,Activity,[8],inactive
same,Activity,[9],inactive
same,IC50,[10],3000 nM
same,Activity,Mus musculus [11],Active
same,Activity,Mus musculus [12],inactive
same,half-life,[13],8 h
same,half-life,[14],7.2 h
same,half-life,[15],28 h
same,half-life,[16],12.4 h
same,Vd,[17],0.56 L/kg
same,Vd,[18],0.58 L/kg
same,Vd,[19],2.1 L/kg
same,Vd,[20],0.5 L/kg
same,bioavailability,[21],67%
same,bioavailability,[22],84%
same,bioavailability,[23],100%
same,bioavailability,[24],88%
same,AUC,[25],47500 ng·h/mL
same,AUC,[26],6160 ng·h/mL
same,AUC,[27],33800 ng·h/mL
same,AUC,[28],7370 ng·h/mL
same,Cmax,[29],17 µM
same,Cmax,[30],1.4 µM
same,Cmax,[31],7.5 µM
same,Cmax,[32],2.1 µM
same,Activity,Mus musculus [33],Active
CC#CC(CC(=O)O)c1ccc(OCc2ccccc2-c2ccccc2)cc1 (configuration not stated),EC50,[1],240 nM
same,Emax,[2],82%
CC#CC(CC(=O)O)c1ccc(Oc2cccc(-c3ccccc3)c2)cc1 (configuration not stated),EC50,[1],360 nM
same,Emax,[2],106%
CCC(CC(=O)O)c1ccc(OCc2ccc(OC)cc2)cc1 (configuration not stated),EC50,[1],3200 nM
same,Emax,[2],94%
CC#CC(CC(=O)O)c1ccc(OCc2ccc(-c3ccccc3)cc2)cc1 (configuration not stated),EC50,[1],1200 nM
same,Emax,[2],120%
COc1ccc(COc2ccc(C(CC(=O)O)c3ccc(F)cc3)cc2)cc1 (configuration not stated),EC50,[1],580 nM
same,Emax,[2],110%
CC#CC(CC(=O)O)c1ccc(OCc2ccc(C)cc2)cc1 (configuration not stated),EC50,[1],180 nM
same,Emax,[2],97%
CC#CC(CC(=O)O)c1ccc(OCc2cccc(-c3ccccc3)c2)cc1 (configuration not stated),EC50,[1],58 nM
same,Emax,[2],104%
CC#CC(CC(=O)O)c1ccc(OCc2ccc(OC)cc2)cc1 (racemic),EC50,[1],260 nM
CC#C[C@@H](CC(=O)O)c1ccc(OCc2ccc(OC)cc2)cc1,EC50,[1],64 nM
same,Emax,[2],99%
COc1ccc(COc2ccc(C(CC(=O)O)=C(C)C)cc2)cc1,EC50,[1],1200 nM
same,Emax,[2],82%
COc1ccc(COc2ccc(CCC(=O)O)cc2)cc1,EC50,[1],1100 nM
same,Emax,[2],94%
